The subject of the series is Liver microsome. Put plainly: Drug level in human liver microsomes treated with 50 uM 1-(1-Oxo-1-{4-[3-(trifluoromethyl)phenyl]piperazin-1-yl}-propan-2-yl)pyrrolidine-2,5-dione assessed as compound formation in presence of NADPH regeneration system pre-incubated at 37 degC for 5 min and measured 2 hrs after post NADPH system addition by UPLC and LC-MS/MS method. The series is classed as ADME. An outline of the steps: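 The compound was incubated 2 h with human liver microsomes. Metabolites were detected by full-scan chromatogram and identified by LC/MS from their [M+H]+ molecular masses.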
On the technique in general: Liver microsomes are vesicles of endoplasmic reticulum, rich in cytochrome P450 enzymes.

For the compound `CC(C(=O)N1C=CN(c2cccc(C(F)(F)F)c2)CC1)N1C(=O)CCC1=O` (centres undefined), the Drug metabolism result is given as “metabolite_detected”.
`O=C(C(CO)N1C(=O)CC(O)C1=O)N1C=CN(c2cccc(C(F)(F)F)c2)CC1` (centres undefined): the Drug metabolism result was “metabolite_detected”.
To `O=C(C(CO)N1C(=O)CCC1O)N1CCN(c2cccc(C(F)(F)F)c2)CC1` (centres undefined) belongs “metabolite_detected”; to `CC(C(=O)N1CCN(c2ccc(O)c(C(F)(F)F)c2)CC1)N1C(=O)CCC1=O` (centres undefined), “metabolite_detected”.

Values taken from ChEMBL document CHEMBL3580554, “Design, synthesis, and anticonvulsant activity of new hybrid compounds derived from 2-(2,5-dioxopyrrolidin-1-yl)propanamides and 2-(2,5-dioxopyrrolidin-1-yl)butanamides” (J Med Chem, 2015).
